Shown are actives, neighbours in structure and some others; about 3.2% of the full set was active somewhere.
DAX1 inh-1: DAX1 (NR0B1) inhibitors, primary screen, cell-based, HEK293, Gal4-DAX1, luciferase luminescence. Nuclear receptor subfamily 0 group B member 1 (Homo sapiens), P51843. HEK293 Gal4-DAX1 luciferase reporter. inhibition, % at 6.75 µM. 0.99% of 340,000 active;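 active means inhibition above the mean over all tested compounds plus 3 SD, cut at about 4.2% in these data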;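 further: 0% = DAX1-transfected cells with DMSO and 100% = empty-vector control cells with DMSO; inhibition shows as a rise in luminescence from relieved DAX1 repression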
SMARCA2 act: SMARCA2 (BRM) function activators, primary screen, cell-based, luminescence, high throughput. MG213 cells, MMTV-luciferase reporter, dexamethasone, overnight. AID 652017, 2013. 1% of 370,000 active. activation, % at 9.1 µM; in the data active means activation above about 7.8%;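 further: 0% = vehicle wells and 100% = reference activator wells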
DAX1 inh-2: DAX1 (NR0B1) inhibitors on StAR promoter, primary screen, cell-based, luminescence, SF-1 (NR5A1), full-length DAX-1; HEK293T StAR-luciferase reporter, SF-1/DAX-1 repression relief; inhibition, % at 6.8 µM; 1.1% of 370,000 active; AID 652010, 2013;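 active means inhibition above the mean over all tested compounds plus 3 SD, cut at about 3.6% in these data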;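 further: 0% = DAX-1 cells with DMSO and 100% = cells lacking DAX-1 with DMSO; higher inhibition means more luminescence from relief of DAX-1 repression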
JMJD2C inh: inhibitors of GASC-1 histone demethylase, primary screen, biochemical, fluorescence, DELFIA europium; GST-JMJD2C(1-420) H3K9me3 demethylation; 0.069% of 330,000 active; inhibition, % at 2.35 µM;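 active means more than half of a compound's replicate wells show inhibition beyond 50%, single wells judged on their own value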;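 further: signal counts dimethyl H3K9 product captured on neutravidin plate; 0% = median of DMSO wells and 100% = 0.3 times that DMSO median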
Target sequence (Q9H3R0 1-420 limits assumed): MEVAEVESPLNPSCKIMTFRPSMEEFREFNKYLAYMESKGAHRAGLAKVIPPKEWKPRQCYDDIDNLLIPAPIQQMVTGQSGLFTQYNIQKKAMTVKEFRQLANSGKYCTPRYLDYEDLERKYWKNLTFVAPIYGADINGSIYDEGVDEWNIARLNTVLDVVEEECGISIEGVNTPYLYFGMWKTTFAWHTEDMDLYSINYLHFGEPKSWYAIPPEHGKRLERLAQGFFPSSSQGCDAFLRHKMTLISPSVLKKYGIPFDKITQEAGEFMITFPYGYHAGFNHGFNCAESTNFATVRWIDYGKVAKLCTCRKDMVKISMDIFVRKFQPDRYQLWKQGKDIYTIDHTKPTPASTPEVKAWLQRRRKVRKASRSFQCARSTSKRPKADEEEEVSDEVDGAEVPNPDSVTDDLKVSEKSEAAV
NR2E3 ag-1: NR2E3 agonists in two-hybrid cells, primary screen, cell-based, luminescence, CHO-S, Gal4-NCOR/VP16-NR2E3; luciferase; inhibition of corepressor binding, % at 3.98 µM; 0.35% of 360,000 active; AID 602229, 2012; Photoreceptor-specific nuclear receptor (Homo sapiens), Q9Y5X4;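 active means inhibition above the mean of all tested compounds plus 3 SD, cut at about 70% in these data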;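 further: 0% = DMSO with NR2E3 transfected cells and 100% = cells lacking NR2E3 construct; higher means lower luciferase signal from less NR2E3 corepressor binding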
NR2E3 ag-2: inhibitors of NR2E3-RetCOR corepressor binding, primary screen, NR2E3 agonist project, biochemical, TR-FRET, GST-NR2E3, biotin-RetCOR. Photoreceptor-specific nuclear receptor (Homo sapiens), Q9Y5X4. 1536-well. inhibition of corepressor binding, % at 4.78 µM. 0.12% of 320,000 active. AID 2300, 2010;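 active means percent inhibition above the cutoff of mean plus 3 SD of all tested compounds, set per screening campaign, cut at about 20% in these data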;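 further: 0% = DMSO wells and 100% = biotin wells as full block of FRET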
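Material: NR2E3–RetCOR corepressor complex / Amount: 1.35 nM GST-NR2E3 / Medium: Tris pH 7.5 / Compound: single nominal compound dose of 4.8 µM / Incubation: 5 h at 4 °C / Technique: TR-FRET, Eu(K)-anti-GST donor, streptavidin-D2 acceptor, ex 340, em 617/671 nm / Read-out basis: percent loss of FRET ratio relative to control wells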
The depositor's hits bear a star; ? = inconclusive; . = no result given.

SMILES | DAX1 inh-1 | SMARCA2 act | DAX1 inh-2 | JMJD2C inh | NR2E3 ag-1 | NR2E3 ag-2
Cc1nc(C(=O)NCC(=O)c2ccccc2)c(C(F)(F)F)o1 | 2 | -4 | 0 | 0 | -13 | -2
Cc1ccc(-n2nnc(-c3cnc4ccccc4c3)n2)cc1 | 5.1* | 7 | 2 | -4 | -119 | 2
Cc1cccc(Nc2nc(-c3c(C)nc4ccccn34)cs2)c1 | -3 | -6 | -3 | ? | 78* | 0
CCc1nc2ccc(C(=O)NCCCN3CCCC3=O)cn2c1N(C=O)CC | . | 1 | -1 | . | 19 | .
CC(C)(C)OC(=O)NCc1cc(F)ccc1/C=C/S(=O)(=O)NC1CCCC1 | . | 1 | -2 | . | . | .
CC(C)(C)OC(=O)N1Cc2cc3ccccc3nc2C1 | 1 | 4 | 3.6* | . | -121 | .
O=C(CCc1ccccc1)N[C@H]1/C(=N/O)CCC[C@]12C(=O)N(Cc1ccccc1)c1ccccc12 | . | -3 | -1 | . | . | .
O=c1ccc(-c2ccccc2)nn1Cc1ccc(Cl)cc1 | 0 | -1 | -1 | -1 | 26 | 5
N/C(=N\OC(=O)c1cccc(Cl)c1)c1ccccn1 | -5 | 4 | 3.9* | -5 | -98 | 1
C=C(C)c1cccc(C(C)(C)NC(=O)Nc2nncs2)c1 | 4.8* | -2 | 0 | -12 | -9 | 2
Cc1ccc(S(=O)(=O)Cc2ccc(C(=O)N3CCN(c4ccccn4)CC3)o2)cc1 | 4.7* | -1 | 0 | 1 | -11 | 5
COC(=O)/C=C/c1ccc(-n2cncn2)cc1 | 0 | 7.8* | 0 | -1 | -31 | 1
N/C(=N\OC(=O)c1ccccc1F)c1cccc([N+](=O)[O-])c1 | 5.4* | 6 | 1 | 5 | -34 | 1
C[C@H](CO)N1C[C@H](C)[C@@H](CN(C)S(=O)(=O)c2ccc(F)cc2)Oc2ccc(NC(=O)C3CC3)cc2C1=O | 0 | 0 | 1 | 62* | -14 | .
O=C(Nc1ccccn1)c1ccc(S(=O)(=O)N2CCCCC2)cc1 | 1 | 3 | 3.8* | -2 | -46 | 3
C[C@@H]1CCN(C2CC2)S(=O)(=O)c2c(cccc2N2CCC[C@H]2C)O1 | . | -3 | -1 | . | . | .
COc1ccccc1NS(=O)(=O)c1ccc(C)c(NC(=O)NC2CCCCC2)c1 | -1 | -1 | 0 | -4 | 13 | -2
CC1CCN(C(=O)c2ccc(N3C(=O)C4CCC(C)CC4C3=O)cc2)CC1 (stereo not drawn) | 2 | -3 | 0 | -2 | -15 | 0
COc1ccc(CN(CCN2CCOCC2)C(=O)c2cc(Cl)ccc2F)cc1OC | . | -2 | 1 | . | . | .
COC(=O)[C@H](CC(C)C)N(Cc1cn(CC2CCCCC2)nn1)S(=O)(=O)c1ccccc1Br | . | 0 | -2 | . | . | .
CC1(C)CC(=O)C=C(c2ccc(COC(=O)c3ccccc3)cc2)C1=O | 2 | -1 | 3.9* | . | -44 | .
Cc1ccc2c(c1)C1CS(=O)(=O)N(C3CCCC3)CN1C2 (stereo not drawn) | . | -1 | 1 | . | . | .
Cc1ccc(C(=O)NC(=S)Nc2ccc3c(c2)OCCO3)c(C)c1 | 0 | 2 | 1 | -1 | -96 | 3
CN1[C@H](Cc2ccccc2)COc2cc(N3CCCC3)ccc2S1(=O)=O | . | -3 | -5 | . | . | .
CCCCCCCCN1C(=O)[C@@H](CC(=O)NCCCOC)C[C@@]2(C(=O)OC)C1=C[C@H](C1CCCC1)O[C@@H]2C | . | -4 | -1 | . | . | .
Cc1ccc(C(=O)NC(=S)Nc2ccc(N3CCOCC3)cc2)c(C)c1 | 0 | 7.9* | 0 | 1 | -2 | -3
O=C(C1CCCN1S(=O)(=O)c1ccc([N+](=O)[O-])cc1)N1CCc2ccccc2C1 (stereo not drawn) | . | 3 | 0 | . | . | .
Cc1ccccc1NC(=O)CSc1nnc(-c2cc(-c3ccccc3)n[nH]2)n1N | . | 0 | -3 | . | . | .
COC(=O)C1CN(CCc2ccccc2)CCS(=O)(=O)N1Cc1ccc(OC)cc1 (stereo not drawn) | . | -1 | 0 | . | . | .
